Test results published in ChEMBL document CHEMBL1121524, “Studies of hypolipidemic agents. 1. Synthesis and hypolipidemic activities of alkoxycinnamic acid derivatives” (1980).

test system: Rattus norvegicus; assay: In vivo hypolipidemic activity, expressed as percent decrease in Triglyceride in rat, at dosage of 100 mg for 7 days.; type: functional
Method in brief: (§1)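 Male Sprague-Dawley rats, 4 weeks old, kept on CE-2 chow for at least 1 week, then grouped (generally five per group). Compound was mixed into CE-2 powder and fed ad libitum for the stated period; controls received plain CE-2 powder. Diet level is given as mg/100 g (mg%), about equal to mg/kg/day. Total serum triglyceride was measured by the Ryan and Rasho method and reported as percent depression versus control group mean. Significance was p < 0.05.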

Compound	Decrease
CCCCCCCCCCCCCCOc1ccc(/C=C(\C)C(=O)O)cc1	45%
CCCCOc1ccc(/C=C/C(=O)OCCCl)cc1	26%
CCCCCCCCCCCCCCCCOc1ccc(/C=C/C(=O)OCCS(=O)(=O)[O-])cc1.[Na+]	47%
CCCCOc1ccc(/C=C/C(=O)OCCS(=O)(=O)[O-])cc1.[Na+]	9%
C=C(C)C(=O)OCCOC(=O)/C(C)=C/c1ccc(OCCCCCCCCCCCCCCCC)cc1	62%
C=C(C)C(=O)OCCCOC(=O)/C=C/c1ccc(OCCCCCCCCCCCCCCCC)cc1	0%
C=C(C)C(=O)OCCOC(=O)/C=C/c1ccc(OCc2ccccc2)cc1	33%
C=C(C)C(=O)OCCOC(=O)/C=C/c1ccc(OCCCCCCCC)cc1	-11%
CCCCCCCCCCCCCCCCOc1ccc(/C=C/C(=O)OCCCCl)cc1	44%
CCCCOc1ccc(/C=C/C(=O)OCCBr)cc1	26%
CCCCCCCCCCCCCCCCOc1ccc(/C=C/C(=O)OCCO)cc1	57%
C=C(C)C(=O)OCCOC(=O)/C=C/c1ccc(OCCCCCCCCCCCCCCCC)cc1	65%
C/C=C/C(=O)OCCOC(=O)/C=C/c1ccc(OCCCCCCCCCCCCCCCC)cc1	11%
CCCCCCCCCCCCCCCCOc1ccc(/C=C/C(=O)OCC(O)CO)cc1 (stereo not given)	62%
CCCCOc1ccc(/C=C/C(=O)OCCO)cc1	26%
C=CCOc1ccc(/C=C/C(=O)OCCCl)cc1	26%
CCCCOc1ccc(/C=C/C(=O)OCCN2CCCCC2)cc1.Cl	2%
CCCCCCCCCCCCCCOc1ccc(/C=C(\C)C(=O)OCC(O)CO)cc1 (stereo in doubt; 97)	52%
CCOC(=O)C(C)(C)Oc1ccc(Cl)cc1 [CLOFIBRATE]	41%

test system: Rattus norvegicus; assay: In vivo hypolipidemic activity, expressed as percent decrease in serum triglyceride in rat, at dosage of 20 mg for 7 days.

Compound	Decrease
CCCCCCCCCCCCCCOc1ccc(/C=C(\C)C(=O)O)cc1	38%
C/C(=C\c1ccc(Oc2ccccc2)cc1)C(=O)O	15%
CCCCCCCCCCCCCCOc1ccc(/C=C(\C)C(=O)OCCC(=O)OC)cc1	7%
C=C(C)C(=O)OCCOC(=O)/C(C)=C/c1ccc(OCCCCCCCCCCCCCCCC)cc1	12%
C/C(=C\c1ccc(Oc2ccccc2)cc1)C(=O)OCCCl	22%
O=C(/C=C/c1ccc(Oc2ccccc2)cc1)OCC(O)CO (stereo not given)	26%
CCCCCCCCCCCCCCOc1ccc(/C=C(\C)C(=O)OCC)cc1	37%
CCCCCCCCCCCCCCCCOc1ccc(/C=C/C(=O)OCCCCl)cc1	38%
CCCCCCCCCCCCCCCCOc1ccc(/C=C/C(=O)OCCO)cc1	26%
C=C(C)C(=O)OCCOC(=O)/C=C/c1ccc(OCCCCCCCCCCCCCCCC)cc1	38%
CCCCCCCCCCCCCCCCOc1ccc(/C=C/C(=O)OCC(O)CO)cc1 (stereo not given)	8%
CCCCCCCCCCCCCCOc1ccc(/C=C(\C)C(=O)OCC(O)CO)cc1 (stereo in doubt; 97)	33%

organism: Rattus norvegicus; assay: tested for the hypolipidemic activity, expressed as percent decrease in serum cholesterol in rat, at dosage of 50 mg for 3 days by Zak et al method; type: functional
Method in brief: as §1, with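 “cholesterol” for “triglyceride”, “Zak et al.” for “Ryan and Rasho”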

Compound	Decrease
C=C(C)C(=O)OCCOC(=O)/C(C)=C/c1ccc(OCCCCCCCCCCCCCCCC)cc1	25%

test system: Rattus norvegicus; assay: In vivo hypolipidemic activity, expressed as percent decrease in serum cholesterol in rat, at dosage of 20 mg for 7 days.; type: functional
Method in brief: as §1, with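 “cholesterol” for “triglyceride”, “Zak et al.” for “Ryan and Rasho”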

Compound	Decrease
CCCCCCCCCCCCCCOc1ccc(/C=C(\C)C(=O)O)cc1	12%
C/C(=C\c1ccc(Oc2ccccc2)cc1)C(=O)O	8%
CCCCCCCCCCCCCCOc1ccc(/C=C(\C)C(=O)OCCC(=O)OC)cc1	-1%
C=C(C)C(=O)OCCOC(=O)/C(C)=C/c1ccc(OCCCCCCCCCCCCCCCC)cc1	13%
C/C(=C\c1ccc(Oc2ccccc2)cc1)C(=O)OCCCl	15%
O=C(/C=C/c1ccc(Oc2ccccc2)cc1)OCC(O)CO (stereo not given)	15%
CCCCCCCCCCCCCCOc1ccc(/C=C(\C)C(=O)OCC)cc1	6%
CCCCCCCCCCCCCCCCOc1ccc(/C=C/C(=O)OCCCCl)cc1	1%
CCCCCCCCCCCCCCCCOc1ccc(/C=C/C(=O)OCCO)cc1	18%
C=C(C)C(=O)OCCOC(=O)/C=C/c1ccc(OCCCCCCCCCCCCCCCC)cc1	16%
CCCCCCCCCCCCCCCCOc1ccc(/C=C/C(=O)OCC(O)CO)cc1 (stereo not given)	9%
CCCCCCCCCCCCCCOc1ccc(/C=C(\C)C(=O)OCC(O)CO)cc1 (stereo in doubt; 97)	14%

organism: Rattus norvegicus; assay: Hypolipidemic activity expressed as percentage decrease in triglyceride in rat, at dosage of 50 mg for 7 days; type: functional; method in brief: as §1

Compound	Decrease
CCCCCCCCCCCCCCOc1ccc(/C=C(\C)C(=O)O)cc1	26%
CCCCCCCCCCCCCCOc1ccc(/C=C(\C)C(=O)OCCC(=O)OC)cc1	37%
C/C(=C\c1ccc(Oc2ccccc2)cc1)C(=O)OCCCl	-6%
O=C(/C=C/c1ccc(Oc2ccccc2)cc1)OCC(O)CO (stereo not given)	29%
CCCCCCCCCCCCCCOc1ccc(/C=C(\C)C(=O)OCC)cc1	34%
CCCCCCCCCCCCCCCCOc1ccc(/C=C/C(=O)OCCCCl)cc1	48%
C=C(C)C(=O)OCCOC(=O)/C=C/c1ccc(OCCCCCCCCCCCCCCCC)cc1	42%
CCCCCCCCCCCCCCCCOc1ccc(/C=C/C(=O)OCC(O)CO)cc1 (stereo not given)	17%
CCCCCCCCCCCCCCOc1ccc(/C=C(\C)C(=O)OCC(O)CO)cc1 (stereo in doubt; 97)	43%
CCOC(=O)C(C)(C)Oc1ccc(Cl)cc1 [CLOFIBRATE]	35%

organism: Rattus norvegicus; assay: Tested for the hypolipidemic activity, expressed as percent decrease in serum cholesterol in rat, at dosage of 50 mg for 7 days; type: functional
Method in brief: as §1, with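 “cholesterol” for “triglyceride”, “Zak et al.” for “Ryan and Rasho”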

Compound	Decrease
CCCCCCCCCCCCCCOc1ccc(/C=C(\C)C(=O)O)cc1	17%
CCCCCCCCCCCCCCOc1ccc(/C=C(\C)C(=O)OCCC(=O)OC)cc1	30%
C/C(=C\c1ccc(Oc2ccccc2)cc1)C(=O)OCCCl	14%
O=C(/C=C/c1ccc(Oc2ccccc2)cc1)OCC(O)CO (stereo not given)	11%
CCCCCCCCCCCCCCOc1ccc(/C=C(\C)C(=O)OCC)cc1	7%
CCCCCCCCCCCCCCCCOc1ccc(/C=C/C(=O)OCCCCl)cc1	5%
C=C(C)C(=O)OCCOC(=O)/C=C/c1ccc(OCCCCCCCCCCCCCCCC)cc1	13%
CCCCCCCCCCCCCCCCOc1ccc(/C=C/C(=O)OCC(O)CO)cc1 (stereo not given)	19%
CCCCCCCCCCCCCCOc1ccc(/C=C(\C)C(=O)OCC(O)CO)cc1 (stereo in doubt; 97)	25%
CCOC(=O)C(C)(C)Oc1ccc(Cl)cc1 [CLOFIBRATE]	14%

organism: Rattus norvegicus; assay: tested for the hypolipidemic activity, expressed as percent decrease in Triglyceride in rat, at dosage of 50 mg for 3 days by Ryan and Rasho method; type: functional; method in brief: as §1

Compound	Decrease
C=C(C)C(=O)OCCOC(=O)/C(C)=C/c1ccc(OCCCCCCCCCCCCCCCC)cc1	27%

organism: Rattus norvegicus; assay: tested for the hypolipidemic activity, expressed as percent decrease in Triglyceride in rat, at dosage of 10 mg for 7 days by Ryan and Rasho method; type: functional; method in brief: as §1

Compound	Decrease
C=C(C)C(=O)OCCOC(=O)/C(C)=C/c1ccc(OCCCCCCCCCCCCCCCC)cc1	10%
C=C(C)C(=O)OCCOC(=O)/C=C/c1ccc(OCCCCCCCCCCCCCCCC)cc1	15%
CCCCCCCCCCCCCCCCOc1ccc(/C=C/C(=O)OCC(O)CO)cc1 (stereo not given)	11%

organism: Rattus norvegicus; assay: tested for the hypolipidemic activity, expressed as percent decrease in serum cholesterol in rat, at dosage of 10 mg for 7 days by Zak et al method; type: functional
Method in brief: as §1, with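 “cholesterol” for “triglyceride”, “Zak et al.” for “Ryan and Rasho”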

Compound	Decrease
C=C(C)C(=O)OCCOC(=O)/C(C)=C/c1ccc(OCCCCCCCCCCCCCCCC)cc1	3%
C=C(C)C(=O)OCCOC(=O)/C=C/c1ccc(OCCCCCCCCCCCCCCCC)cc1	5%
CCCCCCCCCCCCCCCCOc1ccc(/C=C/C(=O)OCC(O)CO)cc1 (stereo not given)	-4%

organism: Rattus norvegicus; assay: Hypolipidemic activity, expressed as percent decrease in serum cholesterol in rat, at dosage of 100 mg for 7 days by Zak et al method; type: functional
Method in brief: as §1, with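 “cholesterol” for “triglyceride”, “Zak et al.” for “Ryan and Rasho”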

Compound	Decrease
CCCCCCCCCCCCCCOc1ccc(/C=C(\C)C(=O)O)cc1	16%
CCCCOc1ccc(/C=C/C(=O)OCCCl)cc1	0%
CCCCCCCCCCCCCCCCOc1ccc(/C=C/C(=O)OCCS(=O)(=O)[O-])cc1.[Na+]	17%
CCCCOc1ccc(/C=C/C(=O)OCCS(=O)(=O)[O-])cc1.[Na+]	-1%
C=C(C)C(=O)OCCOC(=O)/C(C)=C/c1ccc(OCCCCCCCCCCCCCCCC)cc1	35%
C=C(C)C(=O)OCCCOC(=O)/C=C/c1ccc(OCCCCCCCCCCCCCCCC)cc1	16%
C=C(C)C(=O)OCCOC(=O)/C=C/c1ccc(OCc2ccccc2)cc1	13%
C=C(C)C(=O)OCCOC(=O)/C=C/c1ccc(OCCCCCCCC)cc1	16%
CCCCCCCCCCCCCCCCOc1ccc(/C=C/C(=O)OCCCCl)cc1	22%
CCCCOc1ccc(/C=C/C(=O)OCCBr)cc1	9%
CCCCCCCCCCCCCCCCOc1ccc(/C=C/C(=O)OCCO)cc1	24%
C=C(C)C(=O)OCCOC(=O)/C=C/c1ccc(OCCCCCCCCCCCCCCCC)cc1	27%
C/C=C/C(=O)OCCOC(=O)/C=C/c1ccc(OCCCCCCCCCCCCCCCC)cc1	3%
CCCCCCCCCCCCCCCCOc1ccc(/C=C/C(=O)OCC(O)CO)cc1 (stereo not given)	26%
CCCCOc1ccc(/C=C/C(=O)OCCO)cc1	9%
C=CCOc1ccc(/C=C/C(=O)OCCCl)cc1	-9%
CCCCOc1ccc(/C=C/C(=O)OCCN2CCCCC2)cc1.Cl	3%
CCCCCCCCCCCCCCOc1ccc(/C=C(\C)C(=O)OCC(O)CO)cc1 (stereo in doubt; 97)	45%
CCOC(=O)C(C)(C)Oc1ccc(Cl)cc1 [CLOFIBRATE]	22%
